TRPC6 inh: mouse TRPC6 channel inhibitors, primary screen, cell-based, HEK293, membrane potential dye; actives 1.1% (n = 310,000); B-score at 10 µM; Short transient receptor potential channel 6 (Mus musculus), Q61143; ACh-evoked depolarization; hits give low values;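 active means B-score under library mean minus 3 SD, initial fluorescence not abnormally high, positive integrated signal ratio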;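 further: B-score derived from integrated fluorescence ratio over the kinetic read; more negative B-score means stronger inhibition of depolarization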
TRPC6 act: mouse TRPC6 channel activators, primary screen, cell-based, HEK293, membrane potential dye; actives 0.13% (n = 310,000); B-score at 10 µM; AID 2550, 2010; HEK293-TRPC6 membrane potential dye fluorescence; hits give high values; Short transient receptor potential channel 6 (Mus musculus), Q61143;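 active means B-score of the integrated fluorescence ratio above library mean plus 3 SD, and starting fluorescence ratio within library mean plus 5 SD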;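 further: higher score means more depolarization so channel activation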
TRPC4 inh: inhibitors of mouse TRPC4 channel, primary screen, Fluo4 calcium, HEK293 TRPC4beta/mu-opioid cells; Short transient receptor potential channel 4 (Mus musculus), Q9QUQ5; B-score at 10 µM; AID 2247, 2010; DAMGO-evoked Fluo4 calcium flux; hits give low values; actives 0.39% (n = 300,000);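 active means B-score over 3 SD under the library average, no early fluorescence shift, positive overall ratio signal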
Target sequence (Q9QUQ5 whole entry, looked up): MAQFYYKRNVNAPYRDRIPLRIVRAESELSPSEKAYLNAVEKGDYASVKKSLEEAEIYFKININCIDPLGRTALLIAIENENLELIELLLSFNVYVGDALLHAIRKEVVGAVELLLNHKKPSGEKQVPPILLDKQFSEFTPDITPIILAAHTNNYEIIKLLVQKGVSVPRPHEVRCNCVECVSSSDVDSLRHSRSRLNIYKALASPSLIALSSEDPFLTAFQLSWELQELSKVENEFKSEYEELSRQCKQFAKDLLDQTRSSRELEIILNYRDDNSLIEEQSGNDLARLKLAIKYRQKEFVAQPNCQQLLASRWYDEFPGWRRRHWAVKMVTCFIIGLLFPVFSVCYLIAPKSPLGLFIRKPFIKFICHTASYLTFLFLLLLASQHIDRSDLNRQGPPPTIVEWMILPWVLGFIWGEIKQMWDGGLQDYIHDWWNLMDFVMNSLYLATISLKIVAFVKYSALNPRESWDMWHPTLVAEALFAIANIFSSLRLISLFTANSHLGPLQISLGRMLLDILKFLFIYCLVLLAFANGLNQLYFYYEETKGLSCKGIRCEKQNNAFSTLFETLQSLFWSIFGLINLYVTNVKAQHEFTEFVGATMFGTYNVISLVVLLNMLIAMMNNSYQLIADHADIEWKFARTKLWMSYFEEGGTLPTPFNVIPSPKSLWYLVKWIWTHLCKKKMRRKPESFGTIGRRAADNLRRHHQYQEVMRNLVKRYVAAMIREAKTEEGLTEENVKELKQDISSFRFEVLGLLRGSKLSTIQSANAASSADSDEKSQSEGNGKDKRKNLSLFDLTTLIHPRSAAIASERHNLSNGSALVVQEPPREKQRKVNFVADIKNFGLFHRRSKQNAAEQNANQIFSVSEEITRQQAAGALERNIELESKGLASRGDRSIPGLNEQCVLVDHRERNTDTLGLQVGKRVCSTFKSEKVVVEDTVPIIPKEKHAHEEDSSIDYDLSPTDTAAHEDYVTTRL
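Assay system: HEK293 cells with stable TRPC4beta plus mu-opioid receptor expression. Dosing: single dose. Measured by: Fluo4 Ca2+ flux fluorescence. Also added: DAMGO in two steps, submaximal then maximal. Read-out: B score from integrated Fluo4 fluorescence ratio.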
TRPC4 agonist: activators of mouse TRPC4 channel, primary screen, Fluo4 calcium, HEK293 TRPC4beta/mu-opioid cells; Fluo4 calcium fluorescence; hits give high values; B-score at 10 µM; actives 0.49% (n = 310,000); AID 2237, 2010;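 active means B-score above 5 SD of library B-scores, and initial fluorescence ratio not above library mean plus 5 SD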;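 further: positive B-score marks a calcium rise read as TRPC4 activation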
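Material: HEK293 stable line with TRPC4beta plus mu-opioid receptor; technique: Fluo4 calcium-sensitive dye fluorescence, kinetic, 1 Hz baseline; timing: Fluo4 dye loading 45 min at room temperature, 110 s recording; controls: assay buffer as low control, maximal DAMGO as high control; read-out: integrated baseline-normalised fluorescence ratio, converted to per-well B score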
TRPC4 PAM: positive allosteric modulators of TRPC4, primary screen, cell-based, mouse TRPC4beta, HEK293 mu-opioid, Fluo-4 calcium; Short transient receptor potential channel 4 (Mus musculus), Q9QUQ5; DAMGO EC20, Fluo-4 Ca2+ flux; hits give high values; B-score at 10 µM; actives 0.42% (n = 310,000);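 active means B-score of calcium response area above 5 SD of library B-scores, with initial fluorescence ratio within 5 SD of library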;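 further: B-score of integrated fluorescence ratio over time as area under calcium response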
TRPC4 spec 2: mouse TRPC4 off-target activity of TRPC6 inhibitors, second screen; shares compounds with TRPC6 inh; HEK293 TRPC4/MOR, membrane potential dye fluorescence; channel activated by saturating DAMGO dose; inhibition, % at 10 µM; actives 42% (n = 920); AID 2776;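 active means compounds whose fluorescence signal differed from control wells by over 3 SD, either direction, in both duplicate plates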
TRPC4 spec: mouse TRPC4 modulation by TRPC6 hits, confirmation, selectivity assay for TRPC6 inhibitor project, cell-based, HEK293 TRPC4/mu-opioid, membrane potential dye. shares compounds with TRPC6 inh. membrane potential fluorescence. activity change, negative = inhibition, % at 10 µM. actives 61% (n = 920);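 active means rise or fall in signal beyond 3 SD of buffer-only wells in both replicate plates, either sign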;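 further: integrated kinetic ratio of fluorescence range over baseline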
HEK293 MPD ctr 2-1: nonspecific membrane potential effects, parental HEK293, confirmation, counter-screen for TRPC6 inhibitor project, cell-based, second counter screen | shares compounds with TRPC6 inh | parental HEK293 membrane potential dye fluorescence; maximal acetylcholine challenge after compound addition | signal change vs control, % at 10 µM | actives 31% (n = 920) | AID 2779, 2010;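 active means membrane potential signal moving either way by over 3 SD of the maximum-effect control, in both duplicate plates, meaning non-specific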
HEK293 MPD ctr-1: membrane potential modulation in parental HEK293, confirmation, counter-screen for TRPC6 inhibitor project, cell-based. shares compounds with TRPC6 inh. parental HEK293 membrane potential dye fluorescence. membrane potential signal change, % at 10 µM. actives 60% (n = 920);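 active means membrane potential signal shifting up or down by more than 3 SD of buffer-only wells, on both duplicate plates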
HEK293 MPD ctr-2: parental HEK293 membrane potential modulation, confirmation, counter-screen for TRPC6 modulator project, cell-based; shares compounds with TRPC6 inh; membrane potential dye fluorescence; membrane potential signal change, % at 10 µM; actives 51% (n = 2,400);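 active means membrane potential signal moves up or down beyond 5 SD from buffer-only wells, on both duplicate plates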
HEK293 MPD ctr 2-2: parental HEK293 nonspecific activity of TRPC6 modulators, second screen; shares compounds with TRPC6 inh; membrane potential dye fluorescence; after compound, maximal acetylcholine stimulation; inhibition, % at 10 µM; actives 14% (n = 2,400);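 active means membrane potential signal drops by more than 5 SD from the mean control signal, in both duplicate plates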;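 further: plate controls were acetylcholine ECmax control wells for no effect and buffer only wells for full effect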
TRPC4 ctr mod: TRPC4 modulation by TRPC6 hit compounds, confirmation, selectivity assay for TRPC6 modulator project, cell-based, HEK293 TRPC4/mu-opioid, membrane potential dye, mouse. percent change from control (negative = decrease, positive = increase), % at 10 µM. shares compounds with TRPC6 inh. membrane potential fluorescence. actives 69% (n = 2,400). AID 488927, 2010;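 active means membrane potential signal moved up or down beyond 5 SD of buffer control wells, in both duplicate plates, actives on both sides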;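 further: plate controls were assay buffer wells for no effect and DAMGO maximal-effect wells for full effect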
TRPC4/MOR inh 2: second check of whether TRPC6 modulators also affect mouse TRPC4; shares compounds with TRPC6 inh; HEK293 TRPC4/mu-opioid, membrane potential dye fluorescence; stimulated with maximal-effect DAMGO; inhibition, % at 10 µM; actives 55% (n = 2,400); AID 488928;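 active means drop in membrane potential signal beyond 5 SD of the control wells in both duplicate plates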;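 further: TRPC4 counter screen for TRPC6 hits run under conditions tuned for TRPC6 not TRPC4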
TRPC6 inh conf: mouse TRPC6 channel inhibitors, confirmation, HEK293 cells, membrane potential dye, duplicate. shares compounds with TRPC6 inh. ACh-evoked depolarization. inhibition, % at 10 µM. actives 43% (n = 3,300). AID 488960, 2010;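 active means fluorescence ratio falls more than 5 SD below the full-stimulation control mean, in both duplicate runs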;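 further: integrated fluorescence ratio of peak minus minimum over baseline after agonist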
TRPC6 act conf: mouse TRPC6 channel activators, confirmation, HEK293 cells, membrane potential dye, duplicate; shares compounds with TRPC6 inh; HEK293-TRPC6 membrane potential dye fluorescence, FDSS; activation, % at 10 µM; actives 11% (n = 2,800); AID 488961, 2010;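 active means ratio signal rise beyond 5 SD above unstimulated control wells' mean, seen in both duplicate runs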;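 further: plate controls were buffer EC0 wells for no effect and acetylcholine ECmax response for full effect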
The depositor's hits bear a star; i = inactive; x = not tested or not shown. Compounds with a hit are over-represented: about 2.3% of the library has one in this group of screens.

SMILES	TRPC6 inh	TRPC6 act	TRPC4 inh	TRPC4 agonist	TRPC4 PAM	TRPC4 spec 2	TRPC4 spec	HEK293 MPD ctr 2-1	HEK293 MPD ctr-1	HEK293 MPD ctr-2	HEK293 MPD ctr 2-2	TRPC4 ctr mod	TRPC4/MOR inh 2	TRPC6 inh conf	TRPC6 act conf
Cc1ccc(-c2nc(NCCN3CCOCC3)c3ccccc3n2)cc1	-6.25*	i	i	i	i	x	x	x	x	-209.5%*	i	-37.5%*	74.0%*	62.5%*	i
Cc1ccc(S(=O)(=O)N2CCC(Oc3cccc(C(F)(F)F)c3)CC2)cc1	-7.34*	i	i	i	i	i	i	i	i	x	x	x	x	i	x
Cn1c(NCc2c[nH]c3ccccc23)nc2ccccc21	-6.72*	i	-5*	i	i	48.0%*	-12.0%*	i	-214.0%*	x	x	x	x	i	i
Cc1cccc(-c2nc(NCCCN(C)C)c3ccccc3n2)c1	-7.86*	i	i	i	i	50.5%*	-20.1%*	i	-242.0%*	x	x	x	x	75.8%*	i
CCOC(=O)c1cn(CC)c2cc(N3CCN(C)CC3)c(F)cc2c1=O	i	i	i	i	i	x	x	x	x	x	x	x	x	x	x
Cc1ccccc1C(=O)Nc1ccc2c(C#N)c3nc4ccccc4nc3n2c1	-5.85*	i	i	i	i	x	x	x	x	i	i	-10.5%*	i	i	i
O=C(c1cccc(S(=O)(=O)N2CCCCCC2)c1)N1CCN(c2ccccc2)CC1	-5.15*	i	i	i	i	x	x	x	x	105.5%*	i	19.0%*	i	i	x
CC(Nc1nc(N2CCN(S(C)(=O)=O)CC2)nc2ccccc12)c1ccccc1 (configuration not stated)	-6.05*	i	i	i	i	x	x	x	x	-158.0%*	i	-26.5%*	52.0%*	i	i
COC(=O)c1nnn(CC(=O)Nc2cccc(OC)c2)c1C(=O)OC	i	i	i	i	i	x	x	x	x	x	x	x	x	x	x
COc1ccc(-n2c(O)c(/C=N/NS(=O)(=O)c3cc(C)ccc3C)c3ccccc3c2=O)cc1OC	i	i	i	i	i	x	x	x	x	x	x	x	x	x	x
C[N+]1(CN2C(=O)C3C4C=CC(C4)C3C2=O)CCCCC1 (configuration not stated)	-5.56*	i	i	i	i	x	x	x	x	i	i	i	i	48.5%*	i
O=C(c1cccc(Cl)c1)N1CCC(=O)N(C(COCc2cccc(Cl)c2)Cc2ccccc2)CC1 (configuration not stated)	i	i	i	i	i	x	x	x	x	x	x	x	x	x	x
O=C(CN(Cc1ccco1)C(=O)CNS(=O)(=O)c1ccc(F)cc1)NCCc1ccccc1	-5.29*	i	i	i	i	x	x	x	x	i	i	12.5%*	i	i	i
Cc1nc2ccccc2n1S(=O)(=O)c1ccc(F)cc1	i	i	i	i	i	x	x	x	x	x	x	x	x	x	x
Cc1cccc(C(=O)Nc2ccc(C(=O)N/N=C/c3ccco3)cc2)c1	i	i	i	i	i	x	x	x	x	x	x	x	x	x	x
CN(C)CCNS(=O)(=O)c1ccc(N2CCc3ccccc32)c([N+](=O)[O-])c1	-7.17*	i	i	i	i	x	x	x	x	-129.0%*	i	-28.0%*	73.0%*	60.0%*	i
CCN(CC)CCNc1nc2cc(OC)c(OC)cc2c2nc(-c3ccccc3)nn12	-11.5*	i	i	i	i	38.5%*	-32.7%*	32.0%*	-384.5%*	x	x	x	x	75.5%*	i
Cc1nsc2nc3c(F)c(F)c(F)c(F)c3cc12	i	i	i	i	i	x	x	x	x	x	x	x	x	x	x
CCOc1cc(C2C(C#N)=C(N)Oc3n[nH]c(C)c32)ccc1OCCN1CCOCC1 (configuration not stated)	i	i	i	i	i	x	x	x	x	x	x	x	x	x	x
COC(=O)c1cc(OC)c(OC)cc1NC(=S)NC(=O)c1ccco1	i	i	i	i	i	x	x	x	x	x	x	x	x	x	x
CCN(CC)CC#CC(O)(c1ccccc1)c1ccccc1	-13.7*	i	i	i	i	i	1.8%*	-31.0%*	5.0%*	x	x	x	x	80.2%*	i
C=CCNC(=S)Nc1ccc(N(C)C)cc1	i	i	i	i	i	x	x	x	x	x	x	x	x	x	x
Cc1ccc(C)c2c(N)c3c(nc12)CCCCC3 (tested in a mixture with another compound)	-5.84*	i	-7*	i	i	x	x	x	x	-117.5%*	i	-21.5%*	i	i	i
